Assay outcomes (PubChem)
FLuc inh counter: Photinus pyralis luciferase inhibition counter-screen | ATPLite firefly luciferase biochemical luminescence, 10 min | inhibition, % at 10 µM | 1.5% of 200,000 active | AID 1006;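 active = inhibition above about 50% when tested at 10 µM, limit read from the data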
C8 TRAIL sens: sensitizes caspase-8 expressing cells to TRAIL; NB7+C8 cells + TRAIL, ATPlite viability luminescence; inhibition (viability loss, TRAIL sensitization), % at 10 µM; 1% of 360,000 active;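 active = compounds causing at least 50% loss of cell viability in the single-dose screen, relative to plate controls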
Wee1 degr inh: blocks degradation of human Wee1 kinase; P30291; HeLa Luc-Wee1K328M stability, luciferase luminescence; 100% = proteasome inhibitor MG132 effect; reporter increase, % at 5 µM; 1.2% of 220,000 active;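 active = activation above the mean of all tested compounds plus 3 SD, set per screening run, cut at about 8.8% in these data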;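 also: cells exposed to compound for 20 h before luminescence read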
PPC-1+TRAIL kill: kills PPC-1 cancer cells in the presence of TRAIL. 0.41% of 220,000 active. cell killing (% activity), % at 4 µM or 5 µM. PPC-1 cells + TRAIL, ATPLite viability luminescence;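 active = cell killing above 50% in the first pass at 4 µM, then a duplicate retest at 5 µM averaging 50% or more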
FLuc stim CS: firefly luciferase counter-screen for stimulation assays; ATPlite luciferase biochemical, luminescence, 10 min; 0 = ATP-free wells, 1 = DMSO control; P08659; 200,000 tested, under 10 active; AID 1027; activation factor at 10 µM;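 active = luciferase activation factor, scaled between plate controls, of at least 2 with compound at 10 µM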
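Material: Luciferase/luciferin reagent mix | Doses: Test compounds dosed from 2 mM stocks in 100% DMSO | Timing: 10 min incubation after luciferase reagent addition, room temperature | Measured by: Luminescence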
PKD1 kinase inh: blocks activity of human protein kinase D1; PKD1 kinase fluorescence polarization assay; inhibition, % (concentration not given with the values); 0.056% of 200,000 active; AID 797; in the data active = inhibition above about 50%
Target sequence (Q15139 whole entry, looked up): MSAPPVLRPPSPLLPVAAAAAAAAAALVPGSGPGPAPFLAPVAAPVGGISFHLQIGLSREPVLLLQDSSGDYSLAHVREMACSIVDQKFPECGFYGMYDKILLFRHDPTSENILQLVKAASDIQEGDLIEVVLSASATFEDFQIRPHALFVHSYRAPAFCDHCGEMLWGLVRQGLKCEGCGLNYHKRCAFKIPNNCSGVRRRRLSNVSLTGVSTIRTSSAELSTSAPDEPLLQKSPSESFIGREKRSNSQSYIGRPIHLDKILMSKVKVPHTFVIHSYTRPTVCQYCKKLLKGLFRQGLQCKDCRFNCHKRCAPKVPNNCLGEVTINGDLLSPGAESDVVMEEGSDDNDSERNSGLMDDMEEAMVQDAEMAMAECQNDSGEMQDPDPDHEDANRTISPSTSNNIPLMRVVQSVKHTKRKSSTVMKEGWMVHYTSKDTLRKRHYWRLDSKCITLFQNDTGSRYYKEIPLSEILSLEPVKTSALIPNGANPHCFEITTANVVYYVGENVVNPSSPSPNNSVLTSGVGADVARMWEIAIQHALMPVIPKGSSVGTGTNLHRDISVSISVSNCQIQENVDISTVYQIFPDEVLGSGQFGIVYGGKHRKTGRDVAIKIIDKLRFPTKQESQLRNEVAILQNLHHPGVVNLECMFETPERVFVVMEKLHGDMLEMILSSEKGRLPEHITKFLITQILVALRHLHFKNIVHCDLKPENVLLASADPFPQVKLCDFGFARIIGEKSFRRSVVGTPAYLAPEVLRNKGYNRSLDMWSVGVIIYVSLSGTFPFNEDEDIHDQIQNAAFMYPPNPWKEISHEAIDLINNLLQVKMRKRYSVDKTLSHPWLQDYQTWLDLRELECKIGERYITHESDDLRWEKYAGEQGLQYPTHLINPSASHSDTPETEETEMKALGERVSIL
Numbers stand for hits. An excerpt weighted towards active compounds, which were near 2.2% of everything screened.

For COc1ccc(C#Cc2c(-c3ccccc3)n(-c3ccccc3)c3ccc(CO)cc23)cc1 the results were C8 TRAIL sens inactive.
COC(=O)c1ccc2c(c1)C(C)(C)C(/C=C/c1ccc(O)cc1)=[N+]2C was read as FLuc inh counter inactive, C8 TRAIL sens 51.5, Wee1 degr inh inactive, PPC-1+TRAIL kill inactive, FLuc stim CS inactive and PKD1 kinase inh inactive.
Screening CCn1c(/C=C/c2c(C)n(CC)c3ccccc23)nc2ccccc2c1=O returned FLuc inh counter inactive, C8 TRAIL sens inactive, Wee1 degr inh inactive, PPC-1+TRAIL kill inactive, FLuc stim CS inactive and PKD1 kinase inh inactive.
For Cc1ccc(N2C(=O)N(CC(=O)Nc3ccccc3C(F)(F)F)C(=O)C2C)cc1 (stereo not given) the results were C8 TRAIL sens inactive.
Screening O=C(CN1C2CCC1CC(NC(=O)Nc1ccccc1)C2)NCc1ccco1 (stereo not given) returned FLuc inh counter inactive, C8 TRAIL sens inactive, Wee1 degr inh 10, PPC-1+TRAIL kill inactive, FLuc stim CS inactive and PKD1 kinase inh inactive.
O=C(Nc1ccccc1C(=O)N/N=C/c1ccc(O)cc1)c1ccccc1 was read as C8 TRAIL sens 79, Wee1 degr inh inactive and PPC-1+TRAIL kill inactive.
For Cc1cc(C(=O)COC(=O)c2ccc(F)cc2F)c(C)n1C1CC1 the results were C8 TRAIL sens inactive.
Screening COc1cc(C(=O)Nc2cccc(-c3nc4cc(C)ccc4o3)c2)cc(OC)c1OC returned FLuc inh counter inactive, C8 TRAIL sens inactive, Wee1 degr inh inactive, PPC-1+TRAIL kill inactive, FLuc stim CS inactive and PKD1 kinase inh inactive.
For Cc1ccc(-c2cc(C(=O)NC3=NCCS3)c3ccccc3n2)cc1C the results were FLuc inh counter 65, C8 TRAIL sens inactive, Wee1 degr inh inactive, PPC-1+TRAIL kill inactive, FLuc stim CS inactive and PKD1 kinase inh inactive.
O=C(CCl)N1CCN(S(=O)(=O)c2ccc3ccccc3c2)CC1 was read as C8 TRAIL sens 81.
`O=C(Cn1cc(F)c(=O)[nH]c1=O)NCCO` gave FLuc inh counter inactive, C8 TRAIL sens inactive, Wee1 degr inh inactive, PPC-1+TRAIL kill inactive, FLuc stim CS inactive and PKD1 kinase inh inactive.
`CCN(CC)c1ccc(/C=N/NC(=O)c2ccccn2)cc1` gave C8 TRAIL sens 65, Wee1 degr inh 9.5 and PPC-1+TRAIL kill inactive.
CC(=O)c1ccc(N2C(=O)C3C(C2=O)C(C(=O)c2ccc(Cl)cc2)N2CCCC32)cc1 (stereo not given) was read as FLuc inh counter inactive, Wee1 degr inh 11, PPC-1+TRAIL kill inactive, FLuc stim CS inactive and PKD1 kinase inh inactive.
For CN(CCc1ccccc1)C(=O)CCc1nnc(Cc2ccc3c(c2)OCO3)o1 the results were C8 TRAIL sens inactive.
For O=C(Nc1ccc2c(c1)OCCO2)c1ccc(Br)cc1 the results were C8 TRAIL sens 52.
`Cc1ccc(S/C=C\C(=O)c2ccccc2)cc1` gave FLuc inh counter 91.0, C8 TRAIL sens 55.2, Wee1 degr inh inactive, PPC-1+TRAIL kill inactive, FLuc stim CS inactive and PKD1 kinase inh inactive.
`COc1ccc(C(=O)Nc2ccccc2C(N)=O)cc1` gave FLuc inh counter 74, C8 TRAIL sens 52, Wee1 degr inh inactive, PPC-1+TRAIL kill inactive, FLuc stim CS inactive and PKD1 kinase inh inactive.
`CC(=O)N1CC(C)Sc2ccc(S(=O)(=O)NCCc3cccc(C)c3)cc21` (stereo not given) gave C8 TRAIL sens inactive.
`Cc1ccc(NC(=O)CCn2c(=S)oc3ccccc32)cc1` gave FLuc inh counter inactive, C8 TRAIL sens inactive, Wee1 degr inh inactive, PPC-1+TRAIL kill inactive, FLuc stim CS inactive and PKD1 kinase inh inactive.
Cc1cc(C(F)F)n2nc(C(=O)Nc3cccc(S(=O)(=O)N4CCOCC4)c3)nc2n1 was read as C8 TRAIL sens inactive.
CCC(C)Sc1cc(-c2nc3ccc(Cl)cn3c2NC2CCCCC2)ccc1OC (stereo not given) was read as C8 TRAIL sens inactive.
For Cc1cc(=O)oc2cc(OCC(O)CN3CCN(c4ccccc4)CC3)ccc12 (stereo not given) the results were FLuc inh counter inactive, C8 TRAIL sens inactive, Wee1 degr inh inactive, PPC-1+TRAIL kill inactive, FLuc stim CS inactive and PKD1 kinase inh inactive.
Screening COc1ccc(NC(=O)Cc2ccccc2)cn1 returned FLuc inh counter inactive, C8 TRAIL sens inactive, Wee1 degr inh inactive, PPC-1+TRAIL kill inactive, FLuc stim CS inactive and PKD1 kinase inh inactive.
Screening Cc1cccc(NC(=O)CNC(=O)Cn2ncc(Cl)c(Cl)c2=O)c1C returned C8 TRAIL sens 74.3.
For Cc1cc(C(=O)COC(=O)c2ccc[nH]c2=O)c(C)n1-c1ccccc1 the results were FLuc inh counter 91, C8 TRAIL sens 72, Wee1 degr inh inactive, PPC-1+TRAIL kill 62, FLuc stim CS inactive and PKD1 kinase inh inactive.
For Cc1ccc(Cn2ccc(NC(=O)c3cc(-c4ccc(F)cc4)on3)n2)cc1 the results were FLuc inh counter inactive, C8 TRAIL sens inactive, Wee1 degr inh inactive, PPC-1+TRAIL kill inactive, FLuc stim CS inactive and PKD1 kinase inh inactive.
Screening Cc1cccc(NS(=O)(=O)c2ccc3c(c2)Cc2cc(S(=O)(=O)Nc4cccc(C)c4C)ccc2-3)c1C returned FLuc inh counter inactive, C8 TRAIL sens 59.5, Wee1 degr inh inactive, PPC-1+TRAIL kill inactive, FLuc stim CS inactive and PKD1 kinase inh inactive.
For Cc1c(N(C(=O)c2ccccn2)C2(C(=O)NC3CCCCC3)CCCCC2)c(=O)n(-c2ccccc2)n1C the results were FLuc inh counter inactive, C8 TRAIL sens inactive, Wee1 degr inh inactive, PPC-1+TRAIL kill inactive, FLuc stim CS inactive and PKD1 kinase inh inactive.
Screening Cc1ccc(S(=O)(=O)N(Cc2cc3cccc(C)c3[nH]c2=O)c2ccccc2)cc1 returned FLuc inh counter inactive, C8 TRAIL sens inactive, Wee1 degr inh 9.1, PPC-1+TRAIL kill inactive, FLuc stim CS inactive and PKD1 kinase inh inactive.
For Cc1nc2sc(C(c3cccs3)N3CCN(c4cccc(Cl)c4)CC3)c(O)n2n1 (stereo not given) the results were FLuc inh counter inactive, C8 TRAIL sens inactive, Wee1 degr inh 11, PPC-1+TRAIL kill inactive, FLuc stim CS inactive and PKD1 kinase inh inactive.
COc1ccc(NC(=O)Nc2sc(=S)n(C)c2C)cc1 was read as FLuc inh counter inactive, C8 TRAIL sens inactive, Wee1 degr inh 12.5, PPC-1+TRAIL kill inactive, FLuc stim CS inactive and PKD1 kinase inh inactive.
`Cc1ccc(-c2nc3cc(NC(=O)C(C)C)ccc3o2)cc1` gave FLuc inh counter inactive, C8 TRAIL sens inactive, Wee1 degr inh 25, PPC-1+TRAIL kill inactive, FLuc stim CS inactive and PKD1 kinase inh inactive.
Cn1c(=O)c(C(=O)Nc2ccccn2)c(O)c2ccccc21 was read as FLuc inh counter 67, C8 TRAIL sens 62, Wee1 degr inh inactive, PPC-1+TRAIL kill inactive, FLuc stim CS inactive and PKD1 kinase inh inactive.
